ChEMBL document CHEMBL1157612, “Synthesis and biological activities of 2-amino-1-arylidenamino imidazoles as orally active anticancer agents” (J Med Chem, 2010)
One block for each molecule: values may come before it. The source made the active and inactive calls. The rule behind the calls is not given here.

Experiments:
NUGC-3 [1] = experiment: Anticancer activity against human NUGC3 cells after 72 hrs by MTS/PMS assay; type: functional, cell-based; conditions: NUGC-3, 72 h
Procedure, shortened: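 NUGC-3 gastric cancer cells seeded 4500/well, grown 24 h at 37 °C, 5% CO2, then exposed 72 h to a concentration series, duplicate wells per concentration, final DMSO ≤0.3%. Controls were actinomycin D 10 nM and 0.3% DMSO vehicle. Viability read colorimetrically by MTS/PMS. IC50 is the concentration giving 50% growth inhibition, reported as mean of triplicate wells from at least three experiments.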

P388 [2] = experiment: Anticancer activity against mouse P388 cells xenografted in DBA/2J mouse assessed as increase in mouse life span at 25 mg/kg, po administered daily for 9 consecutive days; type: functional
Procedure, shortened: (§1)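 Female DBA/2J mice, 5 weeks old, each given 1 × 10^6 P388 cells iv. Oral dosing by gavage (0.1 mL) started one day after inoculation. Compound was dissolved in DMSO and diluted in 0.5% carboxymethyl cellulose (final DMSO <0.5%). Groups of 7–8 mice; vehicle-only controls. Survival checked twice daily. Result is percentage increase in median survival time relative to the control group.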

Mus musculus [3] = experiment: Toxicity in DBA/2J mouse xenografted with mouse P388 cells assessed as body weight loss at 2.5 to 7.5 mg/kg, iv administered daily for 4 consecutive days; type: organism-based; design: dose 2.5-7.5 mg/kg, route intravenous; conditions: in vivo
P388 [4] = experiment: Anticancer activity against mouse P388 cells xenografted in DBA/2J mouse assessed as increase in mouse life span at 100 mg/kg, po administered daily for 9 consecutive days; type: functional; procedure, shortened: as §1
NUGC-3 [5] = experiment: Induction of apoptosis in human NUGC3 cells assessed as DNA fragmentation at 1 uM after 16 hrs by Hoechst 33258 staining-based confocal laser-scanning microscopy; type: functional, cell-based
Procedure, shortened: (§2)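 NUGC-3 cells exposed to 1 μM for 16 h, then fixed in 4% formaldehyde 10 min and blocked with BSA. Stained with monoclonal anti-β-tubulin (1:200, 4 °C overnight) followed by FITC anti-mouse IgG (1:300, 1 h), and for DNA with Hoechst 33258 (1 μg/mL in 0.1% Triton X-100, 5 min). Imaged by confocal laser-scanning microscopy. DMSO vehicle control included.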

P388 [6] = experiment: Anticancer activity against mouse P388 cells xenografted in iv dosed DBA/2J mouse assessed as increase in mouse life span administered daily for 4 consecutive; type: functional, organism-based
Procedure, shortened: (§3)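 Female DBA/2J mice, 5 weeks old, inoculated iv with 1 × 10^6 P388 cells each; dosing began one day later, 7–8 mice per group. Compound in DMSO diluted into 0.5% carboxymethyl cellulose (final DMSO <0.5%). Regimens: iv 2.5 or 7.5 (mg/kg)/day for 4 days; po gavage (0.1 mL) 25–200 (mg/kg)/day for 9 days. Vehicle-only controls. Survival checked twice daily; increase in life span computed from median survival time normalized to controls.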

[7] = Inhibition of bovine brain tubulin polymerization by turbidity assay; design: species or system Bos taurus
P388 [8] = experiment: Anticancer activity against mouse P388 cells xenografted in DBA/2J mouse assessed as increase in mouse life span at 2.5 mg/kg, iv administered daily for 4 consecutive days; type: functional
Procedure, shortened: (§4)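 Female DBA/2J mice, 5 weeks old, each inoculated iv with 1 × 10^6 P388 cells (grown in RPMI 1640 with nonessential amino acids, 50 μM 2-mercaptoethanol, 10% FBS). Compound was given iv starting one day after inoculation. Groups of 7–8 mice plus vehicle controls, monitored twice daily. Percentage increase in life span calculated from median survival time, normalised to controls.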

MKN-45 [9] = experiment: Ex vivo antiproliferative activity against human MKN45 cells xenografted in nude mouse assessed as drug concentration reducing 50% of BrdU labeling index after 96 hrs by immunostaining; type: functional, cell-based; conditions: MKN-45, 96 h
Procedure, shortened: (§5)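 MKN-45 or SW-480 cells (1 × 10^6) grown subcutaneously in nude mice to ~1 cm3; tumors cut into 1–2 mm pieces and histocultured on gelatin gels in MEM/DMEM with 10% FBS at 37 °C. After 3 days, exposed 96 h to 0.0001–10 μg/mL, then 40 μM BrdU for 48 h. Fixed, paraffin-sectioned, BrdU-immunostained with hematoxylin counterstain. Labeling index = BrdU-positive/total tumor cells; IC50 taken as concentration halving LI.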

P388 [10] = experiment: Anticancer activity against mouse P388 cells xenografted in po dosed DBA/2J mouse assessed as increase in mouse life span administered daily for 9 consecutive days; type: functional, organism-based; procedure, shortened: as §3
P388 [11] = experiment: Anticancer activity against mouse P388 cells xenografted in DBA/2J mouse assessed as increase in mouse life span at 200 mg/kg, po administered daily for 9 consecutive days; type: functional; procedure, shortened: as §1
P388 [12] = experiment: Anticancer activity against mouse P388 cells xenografted in DBA/2J mouse assessed as increase in mouse life span at 7.5 mg/kg, iv administered daily for 4 consecutive days; type: functional; procedure, shortened: as §4
MKN-45 [13] = experiment: Ex vivo antiproliferative activity against human MKN45 cells xenografted in nude mouse assessed as BrdU incorporation into DNA after 96 hrs by immunostaining; type: functional, cell-based; procedure, shortened: as §5
Mus musculus [14] = experiment: Toxicity in DBA/2J mouse xenografted with mouse P388 cells assessed as body weight loss at 25 to 200 mg/kg, po administered daily for 9 consecutive days; type: organism-based; design: dose 25-200 mg/kg, route oral; conditions: in vivo
NUGC-3 [15] = experiment: Induction of microtubule arrangement aberration in human NUGC3 cells assessed as appearance of tubulin at 1 uM after 16 hrs FITC analysis; type: functional, cell-based; procedure, shortened: as §2
NUGC-3 [16] = experiment: Induction of apoptosis in human NUGC3 cells assessed as DNA fragmentation at 100 nM by ethidium bromide staining-based agarose gel electrophoresis; type: functional, cell-based
SW480 [17] = experiment: Ex vivo antiproliferative activity against human SW480 cells xenografted in nude mouse assessed as BrdU incorporation into DNA after 96 hrs by immunostaining; type: functional, cell-based; procedure, shortened: as §5
Bos taurus [18] = species on record: Bos taurus; experiment: Displacement of [3H]colchicine from bovine brain tubulin after 1 hr by scintillation counting
Bos taurus [19] = species on record: Bos taurus; experiment: Displacement of [3H]colchicine from bovine brain tubulin at 25 uM after 1 hr by scintillation counting
SW480 [20] = experiment: Ex vivo antiproliferative activity against human SW480 cells xenografted in nude mouse assessed as BrdU incorporation into DNA at 10 ug/mL after 96 hrs by immunostaining; type: functional, cell-based; procedure, shortened: as §5
MKN-45 [21] = experiment: Ex vivo apoptotic activity in human MKN45 cells xenografted in nude mouse assessed as DNA fragmentation at 10 ug/mL after 96 hrs by immunostaining; type: functional, cell-based
MKN-45 [22] = experiment: Ex vivo antiproliferative activity against human MKN45 cells xenografted in nude mouse assessed as BrdU incorporation into DNA at 10 ug/mL after 96 hrs by immunostaining; type: functional, cell-based; procedure, shortened: as §5

SMILES: Nc1nc(-c2ccccc2)cn1/N=C/c1ccccc1Cl
IC50 (NUGC-3 [1]): 3970 nM

SMILES: Cc1ccsc1/C=N/n1cc(-c2ccccc2)nc1N
IC50 (NUGC-3 [1]): 910 nM

SMILES: Nc1nc(-c2ccccc2)cn1/N=C/c1ccnc2ccccc12
IC50 (NUGC-3 [1]): > 10000 nM

SMILES: COc1ccccc1-c1cn(/N=C/c2ccc(Cl)cc2)c(N)n1
IC50 (NUGC-3 [1]): 5200 nM

SMILES: Nc1nc(-c2ccccc2)cn1/N=C/c1ccccc1
IC50 (NUGC-3 [1]): 840 nM

SMILES: Nc1nc(-c2ccccn2)cn1/N=C/c1ccc(Cl)cc1
IC50 (NUGC-3 [1]): 310 nM

SMILES: Nc1nc(-c2cccs2)cn1/N=C/c1ccc(Cl)cc1
IC50 (NUGC-3 [1]): 80 nM

SMILES: Nc1nc(-c2ccccc2)cn1/N=C/c1ccc(Cl)cc1
Activity (P388 [2]): 14%
Activity (Mus musculus [3]): Non-toxic
Activity (P388 [4]): 71%
IC50 (NUGC-3 [1]): 60 nM
Activity (NUGC-3 [5]): Active
Activity (P388 [6]): Dose-dependent effect
IC50 [7]: 2650 nM
Activity (P388 [8]): 17%
IC50 (MKN-45 [9]): 13000 nM
Activity (P388 [10]): Dose-dependent effect
Activity (P388 [11]): 114%
Activity (P388 [12]): 100%
Activity (MKN-45 [13]): Dose-dependent effect
Activity (Mus musculus [14]): Non-toxic
Activity (NUGC-3 [15]): Active
Activity (NUGC-3 [16]): Active
Activity (SW480 [17]): Dose-dependent effect
Activity (Bos taurus [18]): Dose-dependent effect
Activity (Bos taurus [19]): Active

SMILES: Nc1nc(-c2ccccc2)cn1/N=C/c1cccc(Cl)c1Cl
IC50 (NUGC-3 [1]): 5120 nM

SMILES: Nc1nc(-c2ccccc2)cn1/N=C/c1ccc(F)cc1
IC50 (NUGC-3 [1]): 50 nM
Activity (SW480 [20]): Active
IC50 (MKN-45 [9]): 34000 nM
Activity (P388 [11]): 110%
Activity (MKN-45 [21]): Active
Activity (MKN-45 [22]): Active

SMILES: Nc1nc(-c2ccccc2)cn1/N=C/c1ccc(C(F)(F)F)cc1
IC50 (NUGC-3 [1]): 5770 nM

SMILES: Nc1nc(-c2nccs2)cn1/N=C/c1ccc(Cl)cc1
IC50 (NUGC-3 [1]): 510 nM

SMILES: Nc1nc(-c2ccccc2)c(-c2ccccc2)n1/N=C/c1ccc(Cl)cc1
IC50 (NUGC-3 [1]): > 10000 nM

SMILES: Nc1nc(-c2ccccc2)cn1/N=C/c1ccc(Cl)c(Cl)c1
IC50 (NUGC-3 [1]): 740 nM

SMILES: Nc1nc(-c2ccccc2)cn1/N=C/c1ccc(Br)cc1
IC50 (NUGC-3 [1]): 580 nM

SMILES: Nc1nc(-c2ccsc2)cn1/N=C/c1ccc(Cl)cc1
IC50 (NUGC-3 [1]): 50 nM

SMILES: Nc1nc(-c2ccc(Cl)s2)cn1/N=C/c1ccc(Cl)cc1
IC50 (NUGC-3 [1]): 3280 nM

SMILES: Nc1nc(-c2cccnc2)cn1/N=C/c1ccc(F)cc1
IC50 (NUGC-3 [1]): 60 nM

IC50 [7]: 270 nM
Activity (Bos taurus [18]): Dose-dependent effect
Activity (Bos taurus [19]): Active
SMILES: Nc1nc(-c2cccnc2)cn1/N=C/c1ccc(Cl)cc1
IC50 (NUGC-3 [1]): 230 nM
Activity (NUGC-3 [16]): Active

SMILES: Nc1nc(-c2ccc(-c3ccccc3)cc2)cn1/N=C/c1ccc(Cl)cc1
IC50 (NUGC-3 [1]): > 10000 nM

SMILES: COc1cc2c(c(OC)c1OC)-c1ccc(OC)c(=O)cc1[C@@H](NC(C)=O)CC2 [COLCHICINE]
IC50 (NUGC-3 [1]): 10 nM
